The text below walks through data of ChEMBL document CHEMBL4118244, “Design, synthesis and biological evaluation of benzofuran appended benzothiazepine derivatives as inhibitors of butyrylcholinesterase and antimicrobial agents” (Bioorg Med Chem, 2018).

Broadly, the MIC is the lowest concentration that inhibits growth of the organism. By IC50 is commonly meant the concentration at which inhibition is half-maximal.

Values after ≈ are worked out from the molar mass of the structure shown. Active and inactive are the calls of the source. The rule behind the calls is not given here.

Experiment [1] concerns Pseudomonas aeruginosa. Kind of experiment: Antibacterial activity against Pseudomonas aeruginosa ATCC 27853 assessed as diameter of inhibition zone at 200 ug per disc after 24 hrs by agar disc diffusion method. Type of experiment: functional. To be noted: ATCC 27853, 24 h, read-out: DIZ. Put shortly:
(§1)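 Agar disc diffusion. Compounds at 20 mg mL⁻¹ in DMSO, filter-sterilised. 100 µL of 10⁸ CFU mL⁻¹ bacteria spread on nutrient agar. 6 mm discs carried 10 µl (200 µg per disc), with DMSO discs as negative control. Incubation 24 h at 37 °C. Read-out is inhibition zone diameter, mean of 3 repeats (±1 mm).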
For orientation: Agar diffusion results depend on both activity and mobility in agar.

Experiment [2] has as its system Aspergillus brasiliensis. Kind of experiment: Antifungal activity against Aspergillus brasiliensis PTCC 5011 assessed as diameter of inhibition zone at 200 ug per disc after 72 hrs by agar disc diffusion method. Type of experiment: functional. The settings on record: PTCC 5011, 72 h, read-out: DIZ. A digest of the protocol:
(§2)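 Agar disc diffusion against mold. Compounds at 20 mg mL⁻¹ in DMSO, filter-sterilised. 6 mm discs carried 10 µl (200 µg per disc), with DMSO discs as negative control. Incubation 72 h at 30 °C. Read-out is growth inhibition zone diameter, mean of 3 repeats (±1 mm).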

The test system of experiment [3] is Shigella dysenteriae. Kind of experiment: Antibacterial activity against Shigella dysenteriae PTCC 1188 assessed as diameter of inhibition zone at 200 ug per disc after 24 hrs by agar disc diffusion method. Format: functional. Put shortly: as §1
The subject of experiment [4] is Salmonella paratyphi. The experiment is described as follows: Antibacterial activity against Salmonella paratyphi A serotype ATCC 5702. Format: functional, Salmonella enterica subsp. enterica serovar Paratyphi A. The settings on record: Salmonella enterica.
In experiment [5] the test system is Proteus vulgaris. The experiment is described as follows: Antibacterial activity against Proteus vulgaris PTCC 1182 assessed as diameter of inhibition zone at 200 ug per disc after 24 hrs by agar disc diffusion method. Type of experiment: functional. A digest of the protocol:
as §1

Experiment [6] relates to Bacillus spizizenii. Kind of experiment: Antibacterial activity against Bacillus subtilis ATCC 6633 assessed as diameter of inhibition zone at 200 ug per disc after 24 hrs by agar disc diffusion method. Type of experiment: functional. A digest of the protocol:
as §1

Experiment [7] deals with Shigella dysenteriae. Kind of experiment: Antibacterial activity against Shigella dysenteriae PTCC 1188. Format: functional.
The subject of experiment [8] is Proteus vulgaris. Kind of experiment: Antibacterial activity against Proteus vulgaris PTCC 1182. Format: functional.
Experiment [9] deals with Salmonella paratyphi. Kind of experiment: Antibacterial activity against Salmonella paratyphi A serotype ATCC 5702 assessed as diameter of inhibition zone at 200 ug per disc after 24 hrs by agar disc diffusion method. Type of experiment: functional, Salmonella enterica subsp. enterica serovar Paratyphi A. A digest of the protocol:
as §1

In experiment [10] the test system is Bacillus spizizenii. Kind of experiment: Antibacterial activity against Bacillus subtilis ATCC 6633. Type of experiment: functional.
Experiment [11] has as its system Candida albicans. The experiment is described as follows: Antifungal activity against Candida albicans ATCC 10231. Type of experiment: functional.
Experiment [12] relates to Staphylococcus aureus. Kind of experiment: Antibacterial activity against Staphylococcus aureus ATCC 29737. Type of experiment: functional.
Experiment [13] has as its system Candida albicans. The experiment is described as follows: Antifungal activity against Candida albicans ATCC 10231 assessed as diameter of inhibition zone at 200 ug per disc after 48 hrs by agar disc diffusion method. To be noted: ATCC 10231, 48 h, read-out: DIZ. Type of experiment: functional. A digest of the protocol: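 Yeast tested by agar disc diffusion. Compounds at 20 mg mL⁻¹ in DMSO, filter-sterilised. 6 mm discs carried 10 µl (200 µg per disc), with DMSO discs as negative control. Incubation 48 h at 30 °C. Zone diameter was averaged over 3 repeats (±1 mm).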

Experiment [14] concerns Escherichia coli. Kind of experiment: Antibacterial activity against Escherichia coli ATCC 10536 assessed as diameter of inhibition zone at 200 ug per disc after 24 hrs by agar disc diffusion method. Format: functional. The settings on record: ATCC 10536, 24 h, read-out: DIZ. Put shortly:
as §1

Experiment [15] relates to Aspergillus brasiliensis. The experiment is described as follows: Antifungal activity against Aspergillus brasiliensis PTCC 5011. Type of experiment: functional.
Experiment [16] relates to Aspergillus niger. The experiment is described as follows: Antifungal activity against Aspergillus niger ATCC 16404 assessed as diameter of inhibition zone at 200 ug per disc after 72 hrs by agar disc diffusion method. Type of experiment: functional. To be noted: ATCC 16404, 72 h, read-out: DIZ. Put shortly: as §2
In experiment [17] the test system is Aspergillus niger. The experiment is described as follows: Antifungal activity against Aspergillus niger ATCC 16404. Type of experiment: functional.
Experiment [18] deals with Escherichia coli. Kind of experiment: Antibacterial activity against Escherichia coli ATCC 10536. Type of experiment: functional.
Experiment [19] concerns the target Acetylcholinesterase (Electrophorus electricus) (UniProt O42275). Kind of experiment: Inhibition of electric eel AChE using acetylthiocholine iodide as substrate pretreated for 15 mins followed by substrate addition measured for 6 mins by Ellman's method. Put shortly: (§3)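 Ellman spectrophotometric assay in 0.1 M phosphate buffer pH 8.0 with DTNB, 25 °C. AChE (electric eel, Type V-S) or BChE was preincubated 15 min with compound before adding acetylthiocholine iodide or butyrylthiocholine iodide, respectively. Absorbance change at 412 nm was read for 6 min. Five concentrations were tested in triplicate, corrected by a nonenzymatic blank, with a no-inhibitor reference.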
(In general: In Ellman's method for cholinesterases, released thiocholine reacts with DTNB.)

For experiment [20], the system named is Staphylococcus epidermidis. Kind of experiment: Antibacterial activity against Staphylococcus epidermidis ATCC 12228 assessed as diameter of inhibition zone at 200 ug per disc after 24 hrs by agar disc diffusion method. Type of experiment: functional. A digest of the protocol:
as §1

The test system of experiment [21] is Klebsiella pneumoniae. Kind of experiment: Antibacterial activity against Klebsiella pneumoniae ATCC 10031 assessed as diameter of inhibition zone at 200 ug per disc after 24 hrs by agar disc diffusion method. Type of experiment: functional. A digest of the protocol:
as §1

The target of a further experiment is Cholinesterase (Equus caballus, UniProt P81908). The experiment is described as follows: Inhibition of equine serum BChE using butyrylthiocholine iodide as substrate pretreated for 15 mins followed by substrate addition measured for 6 mins by Ellman's method. Put shortly: as §3
The subject of experiment [22] is Staphylococcus aureus. Kind of experiment: Antibacterial activity against Staphylococcus aureus ATCC 29737 assessed as diameter of inhibition zone at 200 ug per disc after 24 hrs by agar disc diffusion method. Type of experiment: functional. The settings on record: ATCC 29737, 24 h, read-out: DIZ. A digest of the protocol: as §1
Experiment [23] deals with Staphylococcus epidermidis. Kind of experiment: Antibacterial activity against Staphylococcus epidermidis ATCC 12228. Format: functional.
Experiment [24] relates to Klebsiella pneumoniae. Kind of experiment: Antibacterial activity against Klebsiella pneumoniae ATCC 10031. Type of experiment: functional.
Experiment [25] relates to Pseudomonas aeruginosa. Kind of experiment: Antibacterial activity against Pseudomonas aeruginosa ATCC 27853. Type of experiment: functional.

Cholinesterase, sequence (P81908 whole entry, the tested form may be a part): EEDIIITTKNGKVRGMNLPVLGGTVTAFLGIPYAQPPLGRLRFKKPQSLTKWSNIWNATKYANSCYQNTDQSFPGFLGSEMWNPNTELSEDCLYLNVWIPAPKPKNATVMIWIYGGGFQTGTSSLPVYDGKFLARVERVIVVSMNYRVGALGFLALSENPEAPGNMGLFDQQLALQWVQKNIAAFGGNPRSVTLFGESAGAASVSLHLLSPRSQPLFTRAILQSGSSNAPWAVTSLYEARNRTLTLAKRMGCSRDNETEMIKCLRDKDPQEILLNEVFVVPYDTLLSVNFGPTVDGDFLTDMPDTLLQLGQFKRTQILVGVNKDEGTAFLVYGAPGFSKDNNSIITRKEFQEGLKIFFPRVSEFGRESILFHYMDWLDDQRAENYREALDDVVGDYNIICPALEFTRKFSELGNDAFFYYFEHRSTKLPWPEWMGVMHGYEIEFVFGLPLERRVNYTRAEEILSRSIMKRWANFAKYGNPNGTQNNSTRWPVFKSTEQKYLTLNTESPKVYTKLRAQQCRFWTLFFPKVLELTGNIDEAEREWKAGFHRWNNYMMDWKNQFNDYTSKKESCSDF
Acetylcholinesterase (Electrophorus electricus), sequence (O42275 24-633 limits assumed): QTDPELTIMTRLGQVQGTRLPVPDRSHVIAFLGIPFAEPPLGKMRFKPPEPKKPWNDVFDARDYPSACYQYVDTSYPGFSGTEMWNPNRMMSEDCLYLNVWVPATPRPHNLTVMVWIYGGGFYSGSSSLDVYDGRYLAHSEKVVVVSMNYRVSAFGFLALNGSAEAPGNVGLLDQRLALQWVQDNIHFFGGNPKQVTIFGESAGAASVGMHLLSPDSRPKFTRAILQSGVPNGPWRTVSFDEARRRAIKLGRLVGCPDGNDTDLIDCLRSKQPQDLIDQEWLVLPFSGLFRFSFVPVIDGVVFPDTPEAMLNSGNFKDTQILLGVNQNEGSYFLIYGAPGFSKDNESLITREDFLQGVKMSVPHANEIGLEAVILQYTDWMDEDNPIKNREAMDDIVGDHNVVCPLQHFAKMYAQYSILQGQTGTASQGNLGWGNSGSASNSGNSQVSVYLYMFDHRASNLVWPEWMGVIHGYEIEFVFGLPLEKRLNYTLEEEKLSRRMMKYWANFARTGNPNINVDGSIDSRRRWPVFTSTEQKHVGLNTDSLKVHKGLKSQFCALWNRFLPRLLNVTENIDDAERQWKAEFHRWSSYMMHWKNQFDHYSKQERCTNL

`O=[N+]([O-])c1cccc(C2CC(c3cc4cc(Br)ccc4o3)=Nc3ccccc3S2)c1` (stereo not given): the zone of inhibition at 200 µg/disc in the experiment with Pseudomonas aeruginosa [1] was under 6 mm; in the experiment with Aspergillus brasiliensis [2], 23 mm; in the experiment with Shigella dysenteriae [3] (PTCC 1188, 24 h, read-out: DIZ), under 6 mm; with Proteus vulgaris [5] (PTCC 1182, 24 h, read-out: DIZ) it was under 6 mm; with Bacillus spizizenii [6] (ATCC 6633, 24 h, read-out: DIZ) it was 19 mm; with Salmonella paratyphi [9] (Salmonella enterica, ATCC 5702, 24 h, read-out: DIZ), 23 mm. Moreover, the zone of inhibition at 200 µg/disc is under 6 mm with Candida albicans [13]; under 6 mm with Escherichia coli [14]; 20 mm with Aspergillus niger [16]; under 6 mm in experiment [20] (ATCC 12228, 24 h, read-out: DIZ); under 6 mm in the experiment on Klebsiella pneumoniae [21] (ATCC 10031, 24 h, read-out: DIZ); under 6 mm in the experiment on Staphylococcus aureus [22]. Also, the MIC was found to be 0.5 µg/mL (≈ 1.04 µM) with Salmonella paratyphi [4], 12.5 µg/mL (≈ 26.1 µM) with Bacillus spizizenii [10], 0.5 µg/mL (≈ 1.04 µM) against Aspergillus brasiliensis [15] and 0.25 µg/mL (≈ 0.522 µM) against Aspergillus niger [17]. For the same molecule, the MIC result (in the experiment on Shigella dysenteriae [7]; in the experiment with Proteus vulgaris [8]; in the experiment on Candida albicans [11]; in the experiment on Staphylococcus aureus [12]; in the experiment on Escherichia coli [18]; in experiment [23]) was “inactive” throughout. Also, the MIC result in the experiment on Klebsiella pneumoniae [24] and with Pseudomonas aeruginosa [25] was “inactive” each time. Also, the inhibition result in [19] was “inactive”. Also, the IC50 entry on Cholinesterase is “Not Active”.

For `Cc1ccc(C2CC(c3cc4cc(Br)ccc4o3)=Nc3ccccc3S2)cc1` (stereo not given), the inhibition entry in experiment [19] was “inactive”. The IC50 on Cholinesterase (read-out: IC50) worked out at 8.5 µM.

As for `O=[N+]([O-])c1ccc2oc(C3=Nc4ccccc4SC(c4c[nH]c5ccccc45)C3)cc2c1` (stereo not given), the inhibition result in experiment [19] was “inactive”. In addition, the IC50 at Cholinesterase (read-out: IC50) worked out at 72 µM.

Consider `O=[N+]([O-])c1ccc2oc(C3=Nc4ccccc4SC(c4ccccc4)C3)cc2c1` (stereo not given), for which the inhibition entry in [19] was “inactive”. For the same molecule, the 50% inhibitory concentration (IC50) entry at Cholinesterase is “Not Active”.

`COc1ccccc1C1CC(c2cc3ccccc3o2)=Nc2ccccc2S1` (stereo not given): the inhibition result in experiment [19] was “inactive”. For the same molecule, at Cholinesterase (read-out: IC50), the IC50 was determined as 4.8 µM.

In the case of GENTAMICIN, the inhibition zone (IZ) came to 18 mm in the experiment with Shigella dysenteriae [3]; 23 mm in the experiment with Proteus vulgaris [5]; 21 mm with Bacillus spizizenii [6]; 21 mm in the experiment on Salmonella paratyphi [9] (Salmonella enterica subsp. enterica serovar Paratyphi A); 35 mm in experiment [20]; 22 mm with Klebsiella pneumoniae [21]. This molecule also yielded an MIC against Klebsiella pneumoniae [24] of 0.25 µg/mL. Besides, the MIC result in the experiment on Pseudomonas aeruginosa [25] is “inactive”.

Turning to `c1ccc2c(c1)N=C(c1cc3ccccc3o1)CC(c1c[nH]c3ccccc13)S2` (stereo not given), the inhibition result in [19] was “inactive”. On Cholinesterase (read-out: IC50), the IC50 turned out to be 60 µM.

As for `Brc1ccc2oc(C3=Nc4ccccc4SC(c4ccccc4)C3)cc2c1` (stereo not given), in [19], the inhibition result is “inactive”. The IC50 on Cholinesterase (read-out: IC50) is 8.5 µM.

Regarding `COc1ccc(C2CC(c3cc4ccccc4o3)=Nc3ccccc3S2)cc1` (stereo not given), the inhibition entry in experiment [19] was “inactive”. The IC50 on Cholinesterase (read-out: IC50) was 4 µM.

`COc1cccc2cc(C3=Nc4ccccc4SC(c4ccccc4)C3)oc12` (stereo not given): the inhibition entry in [19] was “inactive”. Also, the IC50 at Cholinesterase (read-out: IC50) amounted to 2.5 µM.
